# ChEMBL document CHEMBL4477207, “Discovery of Novel 3-Quinoline Carboxamides as Potent, Selective, and Orally Bioavailable Inhibitors of Ataxia Telangiectasia Mutated (ATM) Kinase” (J Med Chem, 2016)
# Active and inactive are the calls of the source. The calls are words filed in the database; no cut-off is given here.
# How the values were obtained:
# [1] = molecular target: Glycogen synthase kinase-3 beta (Homo sapiens, UniProt P49841); assay: Inhibition of GSK3beta (unknown origin)
# [2] = molecular target: T1, Serine-protein kinase ATM (Homo sapiens, UniProt Q13315); assay: Inhibition of ATM phosphorylation at Ser-1981 residue in human HT-29 cells incubated for 1 hr followed by X-ray irradiation by Hoechst staining based fluorescence plate reader analysis; type: cell-based
# T1 sequence (Q13315 whole entry): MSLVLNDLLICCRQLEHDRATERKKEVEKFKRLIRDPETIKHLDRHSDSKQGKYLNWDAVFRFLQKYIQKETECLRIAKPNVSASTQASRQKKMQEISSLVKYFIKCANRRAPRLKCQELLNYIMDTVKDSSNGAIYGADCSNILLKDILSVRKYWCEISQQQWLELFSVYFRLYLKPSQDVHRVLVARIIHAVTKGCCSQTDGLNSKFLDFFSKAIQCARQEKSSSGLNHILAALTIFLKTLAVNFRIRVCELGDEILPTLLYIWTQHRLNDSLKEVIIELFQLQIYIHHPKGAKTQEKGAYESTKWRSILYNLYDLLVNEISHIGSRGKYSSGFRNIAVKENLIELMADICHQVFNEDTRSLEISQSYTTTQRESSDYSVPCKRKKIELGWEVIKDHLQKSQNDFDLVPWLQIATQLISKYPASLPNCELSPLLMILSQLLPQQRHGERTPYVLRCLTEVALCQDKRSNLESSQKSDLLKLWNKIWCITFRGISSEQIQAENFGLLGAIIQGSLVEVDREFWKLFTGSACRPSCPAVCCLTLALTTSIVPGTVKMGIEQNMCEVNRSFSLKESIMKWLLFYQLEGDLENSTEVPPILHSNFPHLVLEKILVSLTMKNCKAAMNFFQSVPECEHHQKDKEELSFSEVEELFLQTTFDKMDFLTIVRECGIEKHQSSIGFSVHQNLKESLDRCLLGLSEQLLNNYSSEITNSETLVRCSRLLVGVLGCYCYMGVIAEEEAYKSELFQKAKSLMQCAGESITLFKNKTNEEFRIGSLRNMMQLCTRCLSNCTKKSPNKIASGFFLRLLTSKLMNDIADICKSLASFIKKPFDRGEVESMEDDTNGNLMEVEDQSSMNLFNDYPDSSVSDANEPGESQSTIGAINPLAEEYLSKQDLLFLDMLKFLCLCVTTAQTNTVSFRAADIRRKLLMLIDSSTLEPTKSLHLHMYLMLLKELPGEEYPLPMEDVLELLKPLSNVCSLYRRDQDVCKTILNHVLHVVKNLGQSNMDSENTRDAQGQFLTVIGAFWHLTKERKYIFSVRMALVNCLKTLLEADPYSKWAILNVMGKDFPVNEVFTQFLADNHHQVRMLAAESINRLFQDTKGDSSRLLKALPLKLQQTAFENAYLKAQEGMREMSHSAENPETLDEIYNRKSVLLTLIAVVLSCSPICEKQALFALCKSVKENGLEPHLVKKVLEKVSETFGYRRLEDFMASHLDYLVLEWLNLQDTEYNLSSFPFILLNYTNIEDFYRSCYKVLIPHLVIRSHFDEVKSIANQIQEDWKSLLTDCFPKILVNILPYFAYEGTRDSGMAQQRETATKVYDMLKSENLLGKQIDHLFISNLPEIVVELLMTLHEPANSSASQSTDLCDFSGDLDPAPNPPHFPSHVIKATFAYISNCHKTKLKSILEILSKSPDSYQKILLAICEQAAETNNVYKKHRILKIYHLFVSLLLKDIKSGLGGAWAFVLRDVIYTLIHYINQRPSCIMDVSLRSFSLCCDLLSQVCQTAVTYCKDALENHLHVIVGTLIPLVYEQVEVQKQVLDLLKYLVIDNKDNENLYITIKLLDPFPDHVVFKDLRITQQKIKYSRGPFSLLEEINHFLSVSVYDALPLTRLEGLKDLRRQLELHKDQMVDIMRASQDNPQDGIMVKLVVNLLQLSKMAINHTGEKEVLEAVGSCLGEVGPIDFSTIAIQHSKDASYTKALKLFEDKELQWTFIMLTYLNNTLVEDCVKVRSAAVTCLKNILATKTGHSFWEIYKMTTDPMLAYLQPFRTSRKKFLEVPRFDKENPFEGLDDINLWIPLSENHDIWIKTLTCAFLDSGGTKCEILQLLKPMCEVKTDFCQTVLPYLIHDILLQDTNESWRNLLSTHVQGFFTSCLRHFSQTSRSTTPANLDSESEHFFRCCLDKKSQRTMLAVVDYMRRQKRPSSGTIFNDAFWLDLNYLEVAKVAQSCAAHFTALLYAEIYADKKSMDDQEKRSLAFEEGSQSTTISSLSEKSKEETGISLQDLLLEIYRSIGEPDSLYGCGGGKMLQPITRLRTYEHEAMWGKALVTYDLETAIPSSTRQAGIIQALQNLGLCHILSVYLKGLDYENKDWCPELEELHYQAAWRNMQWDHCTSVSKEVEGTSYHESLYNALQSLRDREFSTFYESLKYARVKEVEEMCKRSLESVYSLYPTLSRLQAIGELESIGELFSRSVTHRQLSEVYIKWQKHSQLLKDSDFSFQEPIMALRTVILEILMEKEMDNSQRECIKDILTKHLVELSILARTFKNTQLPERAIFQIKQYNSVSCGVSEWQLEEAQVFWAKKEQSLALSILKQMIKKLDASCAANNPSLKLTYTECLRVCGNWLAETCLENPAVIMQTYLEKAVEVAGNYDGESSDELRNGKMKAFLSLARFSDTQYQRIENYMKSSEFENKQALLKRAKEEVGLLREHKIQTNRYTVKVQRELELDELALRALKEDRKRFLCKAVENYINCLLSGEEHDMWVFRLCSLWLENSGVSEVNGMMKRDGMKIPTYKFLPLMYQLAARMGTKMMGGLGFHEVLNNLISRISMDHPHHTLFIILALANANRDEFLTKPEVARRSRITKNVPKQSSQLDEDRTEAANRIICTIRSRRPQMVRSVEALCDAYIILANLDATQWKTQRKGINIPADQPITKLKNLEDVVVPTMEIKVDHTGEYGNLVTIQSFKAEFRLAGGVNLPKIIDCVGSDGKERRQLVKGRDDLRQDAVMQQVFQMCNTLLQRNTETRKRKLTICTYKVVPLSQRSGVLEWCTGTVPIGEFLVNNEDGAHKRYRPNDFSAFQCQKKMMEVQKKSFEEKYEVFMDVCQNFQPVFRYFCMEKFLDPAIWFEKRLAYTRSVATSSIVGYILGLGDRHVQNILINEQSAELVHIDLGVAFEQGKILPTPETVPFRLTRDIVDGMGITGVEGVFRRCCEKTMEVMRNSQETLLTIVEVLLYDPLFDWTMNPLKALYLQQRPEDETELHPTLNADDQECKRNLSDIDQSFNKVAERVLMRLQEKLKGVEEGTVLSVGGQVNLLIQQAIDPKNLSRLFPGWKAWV
# [3] = molecular target: Voltage-gated inwardly rectifying potassium channel KCNH2 (Homo sapiens, UniProt Q12809)
# [4] = molecular target: Vascular endothelial growth factor receptor 2 (Homo sapiens, UniProt P35968); assay: Inhibition of KDR (unknown origin)
# in vitro [5] = details: human, hepatocytes
# physchem = details: octanol/buffer, pH 7.4
# [6] = molecular target: Serine/threonine-protein kinase ATR (Homo sapiens, UniProt Q13535); assay: Inhibition of ATR in human HT-29 cells assessed as reduction in Chk1 phosphorylation at Ser-345 residue after 60 mins in presence of 4-nitroquinoline-1-oxide by Hoechst 33258 staining based plate reader analysis; type: cell-based
# in vitro [7] = details: rat, hepatocytes
# [8] = molecular target: T1, Serine-protein kinase ATM; assay: Inhibition of ATM in human HT-29 cells assessed as reduction in ATM phosphorylation at Ser-1981 residue up to 30 uM incubated for 1 hr followed by X-ray irradiation by Hoeschst staining based plate reader analysis; type: cell-based
# SW-620 = assay: Antitumor activity against human SW620 cells xenografted in immunocompromised athymic Swiss nude mouse assessed as tumor growth inhibition at 50 mg/kg, ip once in a week for 3 weeks regime starting day 1 post xenograft; type: functional, organism-based
# [9] = molecular target: Phosphatidylinositol 4,5-bisphosphate 3-kinase catalytic subunit alpha isoform (Homo sapiens, UniProt P42336); assay: Inhibition of human recombinant PI3Kalpha using PIP2/ATP as substrate incubated for 20 mins followed by substrate addition by Kinase Glo reagent based luminescence assay
# [10] = molecular target: Serine/threonine-protein kinase mTOR (Homo sapiens, UniProt P42345); assay: Inhibition of C-terminal FLAG-tagged recombinant mTOR (1362 to 2549 residues) (unknown origin) using Biotin-Ahx-Lys-Lys-Ala-Asn-Gln-Val-Phe-Leu-Gly-Phe-Thr-Tyr-Val-Ala-Pro-Ser-Val-Leu-Glu-Ser-Val-Lys-Glu-NH2 as substrate after 90 mins by AlphaScreen assay
# [11] = molecular target: Phosphatidylinositol 4,5-bisphosphate 3-kinase catalytic subunit beta isoform (Homo sapiens, UniProt P42338); assay: Inhibition of human recombinant PI3Kbeta using PIP2/ATP as substrate incubated for 20 mins followed by substrate addition by Kinase Glo reagent based luminescence assay
# [12] = molecular target: Phosphatidylinositol 4,5-bisphosphate 3-kinase catalytic subunit gamma isoform (Homo sapiens, UniProt P48736); assay: Inhibition of human recombinant PI3Kgamma using PIP2/ATP as substrate incubated for 20 mins followed by substrate addition by Kinase Glo reagent based luminescence assay
# Sequence of Phosphatidylinositol 4,5-bisphosphate 3-kinase catalytic subunit gamma isoform (P48736 whole entry, canonical isoform): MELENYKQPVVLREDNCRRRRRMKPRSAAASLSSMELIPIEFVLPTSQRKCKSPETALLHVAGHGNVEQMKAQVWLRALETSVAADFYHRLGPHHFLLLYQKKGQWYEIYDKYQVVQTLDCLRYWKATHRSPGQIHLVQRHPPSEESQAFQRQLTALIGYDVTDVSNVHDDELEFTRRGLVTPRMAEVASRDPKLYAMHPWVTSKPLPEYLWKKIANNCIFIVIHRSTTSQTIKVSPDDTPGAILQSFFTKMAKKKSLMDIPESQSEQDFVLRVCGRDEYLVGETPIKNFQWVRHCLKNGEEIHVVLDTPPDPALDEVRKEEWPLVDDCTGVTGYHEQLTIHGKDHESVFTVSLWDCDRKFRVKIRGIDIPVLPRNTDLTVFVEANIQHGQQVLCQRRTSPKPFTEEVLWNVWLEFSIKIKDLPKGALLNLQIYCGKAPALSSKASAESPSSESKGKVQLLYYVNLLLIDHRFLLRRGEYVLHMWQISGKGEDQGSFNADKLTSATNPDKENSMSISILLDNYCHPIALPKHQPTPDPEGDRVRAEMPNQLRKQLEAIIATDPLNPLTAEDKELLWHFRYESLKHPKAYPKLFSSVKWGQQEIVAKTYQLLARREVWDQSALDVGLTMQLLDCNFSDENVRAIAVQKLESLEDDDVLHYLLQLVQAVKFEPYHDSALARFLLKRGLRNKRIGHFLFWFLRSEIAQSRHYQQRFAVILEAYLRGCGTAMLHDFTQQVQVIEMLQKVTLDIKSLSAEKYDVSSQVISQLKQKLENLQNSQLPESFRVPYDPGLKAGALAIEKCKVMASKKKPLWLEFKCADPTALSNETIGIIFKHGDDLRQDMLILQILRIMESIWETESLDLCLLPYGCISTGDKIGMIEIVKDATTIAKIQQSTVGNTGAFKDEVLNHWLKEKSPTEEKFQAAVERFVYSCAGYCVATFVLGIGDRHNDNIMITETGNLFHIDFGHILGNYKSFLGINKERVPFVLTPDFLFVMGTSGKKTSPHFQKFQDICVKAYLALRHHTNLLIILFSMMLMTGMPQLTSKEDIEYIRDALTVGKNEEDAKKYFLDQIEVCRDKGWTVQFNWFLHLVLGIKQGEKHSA
# [13] = Oral bioavailability in dog at 4.2 mg/kg; type: ADME, organism-based, Canis lupus familiaris; details: in vivo
# [14] = Thermodynamic solubility of the compound in 0.1M aqueous phosphate buffer at pH 7.4 after 24 hrs by LC-UV analysis; type: physicochemical; details: read-out: Therm_solubility
# Procedure, shortened: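 Solid samples equilibrated in 0.1 M aqueous phosphate buffer, pH 7.4, for 24 h at 25 °C.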
# [15] = Cmax in nude mouse at 50 mg/kg, po; type: ADME, organism-based; parameters: dose 50 mg/kg, route oral; details: in vivo
# Procedure, shortened: (§1)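 Nude mice, single oral dose of 50 mg/kg. Vehicle was either a propylene glycol aqueous solution or 10% DMSO:90% captisol solution.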
# Mus musculus = assay: Time duration during which free plasma concentration stays above in-vitro ATM IC50 level in nude mouse at 50 mg/kg, po; type: ADME, organism-based; details: in vivo; procedure, shortened: as §1
# [16] = Oral bioavailability in Han Wistar rat at 5 mg/kg; type: ADME, organism-based; details: in vivo
# [17] = Intrinsic clearance in human hepatocytes assessed per million cells; type: ADME, cell-based, Hepatocyte; details: read-out: CLH
# Procedure, shortened: (§2)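 Intrinsic clearance measured in hepatocytes of each species, reported as µL/min/10⁶ cells.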
# [18] = Clearance in Han Wistar rat at 2 mg/kg, iv or 5 mg/kg, po; type: ADME, organism-based; details: in vivo
# [19] = Intrinsic clearance in rat hepatocytes assessed per million cells; type: ADME, cell-based, Hepatocyte; details: read-out: CLH; procedure, shortened: as §2
# [20] = Clearance in dog at 1.7 mg/kg, iv or 4.2 mg/kg, po; type: ADME, organism-based, Canis lupus familiaris; details: in vivo
# [21] = Volume of distribution at steady state in dog at 1.7 mg/kg, iv or 4.2 mg/kg, po; type: ADME, organism-based, Canis lupus familiaris; details: in vivo, read-out: Vdss
# [22] = AUC (0 to 24 hrs) in nude mouse at 50 mg/kg, po; type: ADME, organism-based; parameters: dose 50 mg/kg, time < 24 hr, route oral; details: in vivo; procedure, shortened: as §1
# [23] = Volume of distribution at steady state in Han Wistar rat at 2 mg/kg, iv or 5 mg/kg, po; type: ADME, organism-based; details: in vivo, read-out: Vdss
# [24] = Intrinsic clearance in mouse hepatocytes assessed per million cells; type: ADME, cell-based, Hepatocyte; details: read-out: CLH; procedure, shortened: as §2
# [25] = Intrinsic clearance in dog hepatocytes assessed per million cells; type: ADME, cell-based, Canis lupus familiaris, Hepatocyte; details: read-out: CLH; procedure, shortened: as §2
# [26] = molecular target: DNA-dependent protein kinase catalytic subunit (Homo sapiens, UniProt P78527); assay: Inhibition of DNAPK (unknown origin) using p53-based peptide substrate preincubated for 5 min prior to ATP addition
# [27] = molecular target: T1, Serine-protein kinase ATM; assay: Inhibition of ATM (unknown origin) using p53 as substrate incubated for 30 mins followed by substrate addition measured after 2 hrs in presence of ATP by HTRF method
# Homo sapiens [28] = organism: Homo sapiens; assay: Selectivity ratio of IC50 for ATR in human HT-29 cells to IC50 for ATM in human HT-29 cells; type: cell-based
# Homo sapiens [29] = organism: Homo sapiens; assay: Selectivity ratio of IC50 for DNAPK (unknown origin) to IC50 for ATM (unknown origin)
# Procedure, shortened: (§3)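 Enzymatic selectivity calculated as the off-target enzyme IC50 over the ATM enzyme IC50. IC50s in µM, taken as means of at least 3 (ATM) or 2 (other enzymes) independent measurements.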
# Homo sapiens [30] = organism: Homo sapiens; assay: Selectivity ratio of IC50 for human recombinant PI3Kalpha to IC50 for ATM (unknown origin); procedure, shortened: as §3
# Homo sapiens [31] = organism: Homo sapiens; assay: Selectivity ratio of IC50 for human recombinant PI3Kbeta to IC50 for ATM (unknown origin); procedure, shortened: as §3
# Homo sapiens [32] = organism: Homo sapiens; assay: Selectivity ratio of IC50 for C-terminal FLAG-tagged recombinant mTOR (1362 to 2549 residues) (unknown origin) to IC50 for ATM (unknown origin); procedure, shortened: as §3
# 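Wherever logD is given: determined by the shake flask method.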
# Sequence of Glycogen synthase kinase-3 beta (P49841 whole entry): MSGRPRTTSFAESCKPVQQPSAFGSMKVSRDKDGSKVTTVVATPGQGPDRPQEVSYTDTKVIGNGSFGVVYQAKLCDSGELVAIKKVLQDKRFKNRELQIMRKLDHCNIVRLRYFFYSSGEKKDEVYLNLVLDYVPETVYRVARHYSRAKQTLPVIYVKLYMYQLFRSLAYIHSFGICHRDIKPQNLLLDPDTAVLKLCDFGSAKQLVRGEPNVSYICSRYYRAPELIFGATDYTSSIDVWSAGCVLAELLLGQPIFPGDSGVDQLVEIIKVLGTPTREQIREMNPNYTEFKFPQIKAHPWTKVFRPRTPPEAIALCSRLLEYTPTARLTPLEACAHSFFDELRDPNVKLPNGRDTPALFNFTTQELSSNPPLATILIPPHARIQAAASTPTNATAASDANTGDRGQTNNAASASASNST
SMILES,IC50 [2] [µM],IC50 [3] [µM],hepatocyte CLint at 1.5 h (in vitro [5]) [µL/min/1e6 cells],logD (physchem),IC50 [6] [µM],hepatocyte CLint at 1.5 h (in vitro [7]) [µL/min/1e6 cells],IC50 [9] [µM],IC50 [10] [µM],IC50 [11] [µM],IC50 [12] [µM],further results
CCC(CC)CNc1c(C(N)=O)cnc2ccc(-c3ccc(COC)nc3)cc12,0.045,2.5,< 6.8,> 4.3,> 30,110,,,,,IC50 [1]: > 100 µM; IC50 [4]: 82 µM
CCC(CC)COc1c(C(N)=O)cnc2ccc(-c3cccnc3)cc12,> 30,2.1,42,> 4.3,> 30,260,,,,,inhibition [8]: inactive
CCc1c2c(nc3ccc(OC(=O)N4CCC(N5CCCCC5)CC4)cc13)-c1cc3c(c(=O)n1C2)COC(=O)[C@]3(O)CC,,,,,,,,,,,TGI (SW-620): Active
O=c1cc(-c2cccc3c2Sc2ccccc2S3)oc(N2CCOCC2)c1 [KU-55933],,,33,4,> 30,230,0.458,5.58,0.133,> 1,
COCc1ccc(-c2ccc3ncc(C(N)=O)c(N[C@@H](C)C4CCOCC4)c3c2)cn1,,,< 2.6,2.5,,< 5.3,,,,,bioavailability [13]: 31%; solubility thermodynamic at 24 h [14]: 590 µM; Cmax [15]: 6 µM; Time (Mus musculus): 10 h; bioavailability [16]: 46%; hepatocyte CLint [17]: < 2.6 µL/min/1e6 cells; clearance [18]: 18 mL/min/kg; hepatocyte CLint [19]: < 5.3 µL/min/1e6 cells; clearance [20]: 50 mL/min/kg; Vd [21]: 2.6 L/kg; AUC(0-t) at 24 h [22]: 40 µM·h; Vd [23]: 1.1 L/kg; hepatocyte CLint [24]: 18 µL/min/1e6 cells; hepatocyte CLint [25]: 11 µL/min/1e6 cells
C[C@@H](Nc1c(C(N)=O)cnc2ccc(-c3cccnc3)cc12)C1CCOCC1,0.73,4.3,14,2.3,3.5,46,,,,,
C[C@@H](Nc1c(C(N)=O)cnc2ccc(C#N)cc12)c1ccc(Cl)cc1,14.4,,10,3.5,4.7,41,0.036,0.846,0.139,0.204,IC50 [26]: 0.109 µM; IC50 [27]: 0.049 µM
CCC(CC)CNc1c(C(N)=O)cnc2ccc(-c3ccc(COC)cc3)cc12,0.373,18,21,4.1,> 30,76,,,,,
C[C@@H](Nc1c(C(N)=O)cnc2ccc(-c3cccnc3)cc12)c1ccn(C)n1,1.13,2.8,3.4,2.3,> 18,120,,,,,
NC(=O)c1cnc2ccc(-c3cccnc3)cc2c1NC1CCCC1,0.137,0.57,23,3.6,1.2,65,,,,,
Cc1ccc([C@@H](C)Nc2c(C(N)=O)cnc3ccc(C#N)cc23)cc1,,,,,,,,,,,inhibition [8]: inactive
COc1cc2ncnc(-n3nc(-c4ccccn4)nc3N)c2cc1OC,,,4.5,2.6,> 30,89,1.49,4.59,5.44,> 1,IC50 [26]: 0.879 µM
C[C@@H]1CN(CC(=O)Nc2ccc3c(c2)Cc2cccc(-c4cc(=O)cc(N5CCOCC5)o4)c2S3)C[C@H](C)O1,,,13,3.6,,22,0.452,6.55,2.14,> 1,
NC(=O)c1cnc2ccc(-c3cccnc3)cc2c1NCC1CCCCC1,0.456,0.83,40,> 4.3,3,130,,,,,
CCC(CC)CNc1c(C(N)=O)cnc2ccc(C#N)cc12,0.82,2.3,12,,4.4,74,0.247,3.45,5.74,> 1,solubility thermodynamic at 24 h [14]: 19 µM; IC50 [1]: 0.55 µM; Ratio IC50 (Homo sapiens [28]): < 10; Ratio IC50 (Homo sapiens [29]): > 10; Ratio IC50 (Homo sapiens [30]): > 10; IC50 [4]: 8.1 µM; IC50 [26]: 0.098 µM; Ratio IC50 (Homo sapiens [31]): > 400; Ratio IC50 (Homo sapiens [32]): > 400; IC50 [27]: 0.008 µM
C[C@@H](Nc1c(C(N)=O)cnc2ccc(-c3cccnc3)cc12)c1ccc(Cl)cc1,0.109,,11,> 4.3,1.9,70,0.008,0.181,0.021,0.045,Ratio IC50 (Homo sapiens [28]): > 10; IC50 [26]: 0.005 µM; IC50 [27]: 0.002 µM
CCC(CC)CNc1c(C(N)=O)cnc2ccc(-c3ccc(CO)nc3)cc12,0.087,3.1,150,3.7,> 13,> 300,,,,,
